High-throughput results deposited in PubChem by Sanford-Burnham Center for Chemical Genomics.
The list is not random: actives were taken first. Their share in the collection is about 3%.
SENP7 inh: blocks the human protease SENP7 | recombinant SENP7, Z-RLRGG-aminoluciferin luminescence, 40 min | inhibition, % at 5 µM | 1.5% of 330,000 active;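 active = inhibition above about 50% at the single test dose, limit read from the data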;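 note: plate controls were DMSO with enzyme for no effect and no enzyme buffer wells for full effect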
UBC13 polyUb: inhibitors of human UBC13 polyubiquitin chain formation; P61088; TR-FRET; AID 485273; inhibition, % at 20 µM; 0.47% of 330,000 active; in the data active = inhibition above about 45%, passing the limit was not always enough
Target sequence (P61088 whole entry, looked up): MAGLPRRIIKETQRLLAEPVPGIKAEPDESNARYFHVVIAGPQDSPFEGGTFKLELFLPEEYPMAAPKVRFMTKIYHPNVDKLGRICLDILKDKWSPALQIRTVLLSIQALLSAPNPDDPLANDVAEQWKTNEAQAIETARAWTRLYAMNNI
SENP6 inh: SENP6 protease inhibition. AID 2599. Recombinant SENP6 catalytic domain, aminoluciferin luminescence. 1.8% of 330,000 active. inhibition, % at 10 µM. Q9GZR1;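 active = inhibition above about 50% at the single tested dose, limit read from the data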;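 note: plate controls were DMSO wells with enzyme for no effect and DMSO wells lacking enzyme for full effect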
Target sequence (Q9GZR1 628-1112 limits assumed): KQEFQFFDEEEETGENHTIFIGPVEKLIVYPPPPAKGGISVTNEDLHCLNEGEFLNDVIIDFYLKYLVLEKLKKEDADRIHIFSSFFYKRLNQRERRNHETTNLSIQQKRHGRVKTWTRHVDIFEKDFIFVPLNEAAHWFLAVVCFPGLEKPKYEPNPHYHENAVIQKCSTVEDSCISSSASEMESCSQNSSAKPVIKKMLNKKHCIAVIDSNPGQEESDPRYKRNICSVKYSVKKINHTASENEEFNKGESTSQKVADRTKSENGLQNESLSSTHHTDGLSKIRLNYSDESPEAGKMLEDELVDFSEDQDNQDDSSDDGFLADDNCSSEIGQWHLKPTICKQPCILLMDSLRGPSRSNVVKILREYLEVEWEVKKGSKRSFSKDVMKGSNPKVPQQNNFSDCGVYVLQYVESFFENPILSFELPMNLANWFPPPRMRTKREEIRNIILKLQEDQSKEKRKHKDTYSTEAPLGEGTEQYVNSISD
SENP8 block-1: blocks human SENP8 cleavage of Nedd8 substrate; 0.64% of 360,000 active; recombinant SENP8, Nedd8 substrate fluorescence; Q96LD8; inhibition, % at 20 µM; in the data active = inhibition mostly above about 40%, no sharp cut-off; inactive = mostly below about 27%
SENP8 block-2: blocks the human protease SENP8; Q96LD8; purified SENP8, Z-RLRGG-aminoluciferin cleavage, luminescence; inhibition, % at 10 µM; 1.2% of 330,000 active; in the data active = inhibition above about 50%
Apaf-1 inh: inhibitors of human Apaf-1 apoptosome. inhibition, % at 20 µM. 0.71% of 330,000 active. AID 489030. reconstituted apoptosome caspase-3 activity, DEVD-Rh110 fluorescence. O14727; active = inhibition of at least 40% at 20 µM;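 note: plate controls were DMSO wells for no effect and DEVD-CHO caspase inhibitor wells for full effect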
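Material: cell-free apoptosome with Apaf-1, procaspase-3 and caspase-9; Buffer or medium: Hepes pH 7.5 with detergent and BSA; Reagent: cytochrome c trigger plus (Z-DEVD)2-Rh110 caspase-3 substrate; Times: compound with Apaf-1, dATP, procaspase-3 30 min, then 50 min reaction, room temperature; Technique: Rh110 fluorescence intensity.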
SENP8 confirm: confirmation of human SENP8 protease inhibitors. shares compounds with SENP7 inh. Recombinant SENP8, Z-RLRGG-aminoluciferin luminescence, 60 min. inhibition, % at 12.5 µM. 40% of 6,200 active;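 active = mean inhibition across replicates above about 50%, limit read from the data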
SENP6 confirm: confirmation of human SENP6 protease inhibitors. shares compounds with SENP7 inh. recombinant SENP6, Z-RLRGG-aminoluciferin luminescence. inhibition, % at 12.5 µM. 58% of 6,200 active. AID 488915
SENP7 confirm: human SENP7 inhibition, confirmed | shares compounds with SENP7 inh | recombinant SENP7, Z-RLRGG-aminoluciferin luminescence, 40 min | inhibition, % at 12.5 µM | 69% of 6,200 active
Casp3 SENP sel: selectivity test for SENP inhibitors: human caspase-3 inhibition; shares compounds with SENP7 inh; purified caspase-3, Z-DEVD-aminoluciferin luminescence, 60 min; inhibition, % at 12.5 µM; 60% of 6,200 active; AID 488918;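 active = mean inhibition above about 50%, limit read from the data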;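 note: plate controls were enzyme with DMSO for no effect and wells without caspase-3 for full effect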
Luc interf: luminescence interference (SENP counter-screen). shares compounds with SENP7 inh. Pre-incubated SENP8/Z-RLRGG-aminoluciferin, luciferase luminescence interference. inhibition, % at 12.5 µM. 39% of 6,200 active. AID 488919;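 active = mean inhibition above about 50% when retested at one dose, limit read from the data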;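 note: plate controls were DMSO wells with completed reaction for no effect and substrate without enzyme for full effect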
* marks the source's active call; other numbers are inactive results; x = no result given.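 Rule for the calls, unless noted: active = mean inhibition above about 50% in the one-dose retest (limit read from the data); inactive = the rest.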

SMILES	SENP7 inh	UBC13 polyUb	SENP6 inh	SENP8 block-1	SENP8 block-2	Apaf-1 inh	SENP8 confirm	SENP6 confirm	SENP7 confirm	Casp3 SENP sel	Luc interf
O=C(CN1C(=O)C2CCCCC2C1=O)OCn1nnc2ccccc2c1=O (centres undefined)	3	6	-14	-39	-1	-4	x	x	x	x	x
Cc1ccnc(NC(=O)c2oc3ccccc3c2C)c1	85*	-2	81*	9	72*	12	52*	85*	81*	58*	44
O=C(Nc1ccc(CSc2ccccc2)cc1)c1ccco1	89*	6	84*	0	69*	-11	7	63*	95*	72*	38
Nc1nc(=O)n(C2CCCCO2)cc1Br (centres undefined)	x	x	x	-1	x	x	x	x	x	x	x
O=C1CC(O)(C(F)(F)F)Oc2c1ccc1ccccc21 (centres undefined)	54*	4	82*	-270	77*	0	86*	84*	96*	81*	86*
Cc1ccc2nc(-c3ccc(NC(=O)c4ccco4)cc3)[nH]c2c1	35	-11	51*	-148	-2	-3	11	10	64*	28	42
Cc1cccc(C)c1NC(=O)CN(C)C(=O)CC1CC2CCC1C2 (centres undefined)	8	-1	-1	4	-2	6	x	x	x	x	x
CC(C)N1CCN(Cc2cc3ccccc3[nH]2)CC1CCO (centres undefined)	-8	4	14	-37	-4	-18	x	x	x	x	x
COc1cc(OC)cc(C(=O)Nc2cccc(NC(=O)c3ccccc3)c2)c1	-4	5	-7	18	-3	3	x	x	x	x	x
Cc1ccc(NC(=O)NC(=O)CSc2nnc(-c3ccc(Cl)cc3Cl)n2N)c(C)c1	59*	9	63*	19	40	24	56*	56*	83*	32	72*
S=C1NC(c2ccccc2)N2C(=S)NC(c3ccccc3)N12 (centres undefined)	52*	-3	69*	15	38	-8	8	15	45	6	8
Cc1cc(Cl)ccc1OCC(=O)NN1C(=O)C2C3C=CC(C3)C2C1=O (centres undefined)	-3	6	-10	9	8	0	x	x	x	x	x
O=C1C(c2ccncc2)=C(O)c2ccccc21	72*	-27	85*	27	73*	-3	84*	83*	96*	91*	67*
Nc1ccc(-c2nc3ccccc3[nH]2)cc1	65*	-4	70*	-414	48	7	49	47	83*	82*	66*
COc1ccc2nc(NC(=S)N(C)C)sc2c1	76*	12	81*	18	67*	4	80*	79*	94*	69*	79*
O=[N+]([O-])/C=C\c1ccc(N2CCCC2)c(F)c1	x	x	x	16	x	x	x	x	x	x	x
C/C(=N/Nc1ccccc1[N+](=O)[O-])c1ccc([N+](=O)[O-])cc1	-2	-46	-10	34	-4	9	x	x	x	x	x
N#Cc1cc2cc3c(cc2nc1SCC(=O)N1CCCC1)OCCO3	0	-5	-17	-144	-1	8	x	x	x	x	x
O=C(COC(=O)c1cccc(Br)c1)NCCC1=CCCCC1	-3	-3	-11	33	5	-16	x	x	x	x	x
Cc1ccc(C)c(S(=O)(=O)N2CCCOC2CNC(=O)C(=O)NCc2ccccc2)c1 (centres undefined)	-4	-1	1	9	7	3	x	x	x	x	x
O=C(N/N=C/c1ccccc1Cl)c1ccc(F)cc1	37	-2	69*	8	9	-14	2	16	8	48	44
CSCCC(NC(=O)COc1ccccc1)C(=O)NCc1cccs1 (centres undefined)	11	-3	-10	2	-7	10	x	x	x	x	x
Cc1cc(C)c2c(c1)-c1c(ssc1=S)C(C)(C)N2C(=O)CSc1nncn1C	14	-23	-14	25	-8	10	x	x	x	x	x
NCCCS(=O)(=O)O	4	0	-5	8	-3	-4	x	x	x	x	x
O=[N+]([O-])c1ccc(N=Nc2c(Cl)cc(O)cc2Cl)cc1	x	x	x	37	x	x	x	x	x	x	x
SMILES	SENP7 inh	UBC13 polyUb	SENP6 inh	SENP8 block-1	SENP8 block-2	Apaf-1 inh	SENP8 confirm	SENP6 confirm	SENP7 confirm	Casp3 SENP sel	Luc interf
COc1ccc(S(=O)(=O)N2CCc3ccccc32)cc1C(=O)NCC(c1ccco1)N1CCCC1 (centres undefined)	11	15	-15	-5	-2	-4	x	x	x	x	x
CCOc1ccc(NS(=O)(=O)c2ccc(OCC(=O)N3CCCC3)cc2)cc1	91*	0	-32	11	7	-6	8	6	9	4	4
CCCCC#Cc1ccc2c(c1)COc1c3ccccc3nn1-2	81*	3	85*	-2	79*	3	22	34	33	67*	10
N#C/C(=C(/O)c1ccc([N+](=O)[O-])o1)c1nc2ccccc2[nH]1	42	-79	66*	33	39	-4	-2	-1	-4	-2	-4
CCc1nc(SCC(=O)Nc2ccc(OC)cc2[N+](=O)[O-])n[nH]1	-5	0	-14	40	-2	-15	x	x	x	x	x
O=C(Nc1cc([N+](=O)[O-])ccc1O)c1ccc2c(c1)C(=O)N(Cc1ccco1)C2=O	38	-32	82*	8	76*	11	47	84*	74*	77*	84*
CC(C)c1ccc(-c2csc(NC(=O)c3cccs3)c2C(=O)O)cc1	29	6	96*	-64	91*	-15	11	98*	90*	84*	84*
CN1CCN(C2CN(Cc3ccc([N+](=O)[O-])cc3)S(=O)(=O)C2)CC1 (centres undefined)	x	x	x	20	x	x	x	x	x	x	x
O=C(COC(=O)COc1ccccc1F)NC1CC1	4	0	2	6	10	-9	x	x	x	x	x
O=C1/C(=C/c2ccc(F)cc2)CCC1C1CCCC1 (centres undefined)	62*	5	42	12	62*	1	31	31	44	54*	27
Cc1ccc(NC(=O)CNc2ccc(N3CCOCC3)cc2)cc1S(=O)(=O)N(C)C	6	5	11	7	-2	-2	x	x	x	x	x
OC1CC2CCC(C1)N2CCCN1c2ccccc2Sc2ccc(Cl)cc21 (centres undefined)	x	x	x	-23	x	x	x	x	x	x	x
COc1ccc(COc2ccc3c(C)cc(=O)oc3c2)cc1	40	0	70*	-160	50*	8	6	56*	45	49	38
